One assay deals with LNCaP. The assay can be described thus: Cytotoxicity against human LNCAP cells after 72 hrs by XTT assay. In kind it is functional, cell-based. Particulars: 24 h, in the assay text read “after 24 hrs” for “after 72 hrs”. Summed up:
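Prostate cancer cells in RPMI-1640 with 10% FBS, 37 °C, 5% CO2, grown to 70–80% confluence and treated at 0.1–100 µM for 24, 48 and 72 h. XTT labeling for 4 h at 37 °C, absorbance 450 nm (reference 650 nm) against control wells. IC50 derived from the mean of eight wells; taxol and cisplatin served as positive controls.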

The next assay deals with DU-145. Kind of assay: Cytotoxicity against human DU145 cells after 72 hrs by XTT assay. In kind it is functional, cell-based. The following applies: DU-145, 24 h, in the assay text read “after 24 hrs” for “after 72 hrs”.

Each structure is given as a SMILES string.

A word on the IC50: it is the concentration at which inhibition is half-maximal. The low end stands for greater potency in that assay, the high end for weaker potency in that assay. Regarding `CC(C)C1=CC(=O)[C@]2(C)O[C@@]1(O)[C@@H]1[C@H](C)CC[C@@H]12` [ALPINENONE], the IC50 in the assay on LNCaP stood at 67.1 µM; in the assay on DU-145 it was 267 µM.

Take `C=C1OC(=O)/C(=C/CCCCCCCCCCCCCCCCCCCCCCCCCC)[C@@H]1O` [ISOTENUIFOLIDE]: the IC50 came out at 42.7 µM in the assay with LNCaP and 84.1 µM in the assay with DU-145. For `C=C1OC(=O)/C(=C\CCCCCCCCCCCCC)[C@@H]1O` [OBTUSILACTONE A] the same measures were 36.4 µM and 68.4 µM. Regarding `CC(=O)O[C@H]1C(=O)[C@@]2(C)[C@H]([C@H](OC(=O)c3ccccc3)[C@]3(O)C[C@H](OC(=O)[C@H](O)[C@@H](NC(=O)c4ccccc4)c4ccccc4)C(C)=C1C3(C)C)[C@]1(OC(C)=O)CO[C@@H]1C[C@@H]2O` [PACLITAXEL], the IC50 with LNCaP is 6.32 µM.
